The text below walks through data of ChEMBL document CHEMBL1143463, “Potential antitumor agents: flavones and their derivatives from Linaria reflexa Desf” (Bioorg Med Chem Lett, 2005).

Test [1] concerns ACHN. Briefly: In vitro inhibitory concentration against renal adenocarcinoma cell line (ACHN) in the presence of taxol. Type of test: functional, cell-based. The settings on record: Homo sapiens. The essentials: (§1)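 Cell lines grown in RPMI 1640 with 10% FBS, 1% L-glutamine and 1% penicillin/streptomycin at 37 °C in 5% CO2. Seeded at 2–5 × 10^4 cells/well and left 24 h, then exposed 48 h to serial dilutions at final 0.25–50 (DMSO vehicle), six replicates. Cells fixed with cold TCA, stained with SRB, and read at 564 nm. IC50 taken from % inhibition curves, three experiments, mean ± SD.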

Test [2] deals with HepG2. Briefly: In vitro inhibitory concentration against human hepatocellular carcinoma HepG-2 cells in the presence of vinblastine sulfate salt. Type of test: functional, cell-based. An outline of the steps:
(§2)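 Cultured in DMEM with 10% FBS, 1% L-glutamine and 1% penicillin/streptomycin at 37 °C in 5% CO2. After 24 h attachment at 2–5 × 10^4 cells/well, cells were treated 48 h with serial dilutions at final 0.25–50 in DMSO-containing medium, six replicates. Survival measured by SRB staining of TCA-fixed cells at 564 nm against untreated control. IC50 from dose–response curves; three experiments, mean ± SD.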

The subject of test [3] is Caco-2. Briefly: In vitro inhibitory concentration against human colorectal adenocarcinoma Caco-2 cells in the presence of vinblastine sulfate salt. Type of test: functional, cell-based. An outline of the steps:
as §2

Test [4] has as its system COR-L23. Description: In vitro inhibitory concentration against human carcinoma COR-L23 cells in the presence of vinblastine sulfate salt. In kind it is functional, cell-based. The essentials: as §1
Test [5] concerns MRC5. Description: In vitro inhibitory concentration against human fetal lung MRC-5 cell line in the presence of vinblastine sulfate salt. In kind it is functional, cell-based. The essentials:
as §2

Test [6] can be described thus: In vitro inhibitory concentration against human amelanotic melanoma cell line (C32) in the presence of vinblastine sulfate salt. In kind it is functional. An outline of the steps: as §1

SMILES strings stand for the structures. Where only a bound is given, the exact number is not on record here.

In the case of `COc1ccc(-c2cc(=O)c3c(O)c(OC)c(O[C@@H]4OC(CO[C@@H]5OC(C)[C@H](O)[C@H](OC(C)=O)C5O)[C@@H](O)[C@H](O)C4O)cc3o2)cc1` (some centres undefined), the IC50 was 16.9 µM in test [1]; 10.9 µM in test [2]; 14 µM in test [3]; 10.4 µM in test [4]; > 75.3 µM in test [5]; 21.5 µM in test [6].
Consider `COc1ccc(-c2cc(=O)c3c(O)c(OC)c(O[C@@H]4OC(CO[C@@H]5OC(C)[C@H](OC(C)=O)[C@H](O)C5O)[C@@H](O)C(O)[C@@H]4O)cc3o2)cc1` (some centres undefined), for which the IC50 in test [1] is 11.2 µM; in test [2], 23.2 µM; in test [3], 8.01 µM; in test [4], 5.17 µM; in test [5] it was > 75.3 µM; in test [6] it was 12.6 µM.
Regarding `C[C@]12O[C@H]1[C@@H](O)[C@]1(O)C=CO[C@@H](O[C@@H]3O[C@H](CO)[C@@H](O)[C@H](O)[C@H]3O)[C@@H]12` [ANTIRRHINOSIDE], the IC50 in test [1], in test [2], in test [3], in test [4], in test [5] and in test [6] was > 138 µM each time.
As to `COc1ccc(-c2cc(=O)c3c(O)c(OC)c(O[C@@H]4OC(CO[C@@H]5OC(C)[C@H](O)[C@H](O)C5OC(C)=O)[C@@H](O)[C@H](O)C4O)cc3o2)cc1` (some centres undefined) [ISOLINARIIN A], the IC50 in test [1] is 14 µM; in test [2], 16.4 µM; in test [3], 8.54 µM; in test [4], 6.68 µM; in test [5], > 75.3 µM; in test [6], 11.8 µM.
In the case of `COc1ccc(-c2cc(=O)c3c(O)c(OC)c(O)cc3o2)cc1` [PECTOLINARIGENIN], the IC50 in test [5] was > 159 µM; in test [6], 7.02 µM.
As for `COc1ccc(-c2cc(=O)c3c(O)c(OC)c(O[C@@H]4O[C@H](CO[C@@H]5O[C@@H](C)[C@H](O)[C@@H](O)[C@H]5O)[C@@H](O)[C@H](O)[C@H]4O)cc3o2)cc1` [PECTOLINARIN], the values for the IC50 in test [2], in test [5] and in test [6] were 14.1 µM, > 80.3 µM and 7.17 µM, respectively.

The IC50 is the midpoint of a concentration-inhibition curve.
